Test results taken from ChEMBL document CHEMBL3108761, “Phenanthroline-2,9-bistriazoles as selective G-quadruplex ligands” (Eur J Med Chem, 2014).
The source made the active and inactive calls. The rule behind the calls is not given here.

What was measured:
[1] = organism: Homo sapiens; experiment: Binding affinity to hairpin 5'-FAM-TATAGCTATAT7ATAGCTATA-TAMRA-3' (unknown origin) assessed as melting temperature at 1 uM by FRET assay
Outline: (§1)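 K+ buffer: 10 mM KCl, 100 mM LiCl, 10 mM cacodylate, pH 7.3. FAM/TAMRA dual-labelled probes were diluted to 400 nM, annealed at 85 °C for 10 min and cooled to room temperature, then mixed with ligand at the stated concentration. FAM was excited at 492 nm and read at 516 nm every 0.5 °C from 25 to 100 °C, with a 30 s hold before each reading. ΔTm was taken against a buffer-only control, in triplicate.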

[2] = organism: Homo sapiens; experiment: Binding affinity to human telomeric 5'-FAMd(G3[T2AG3]3)-TAMRA-3' assessed as melting temperature at 2 uM by FRET assay; outline: as §1
[3] = organism: Homo sapiens; experiment: Binding affinity to c-KIT G-quadruplex 5'-FAM-G3CG3CGCGAG3AG4-TAMRA-3' (unknown origin) assessed as melting temperature at 1 uM by FRET assay; outline: as §1
[4] = organism: Homo sapiens; experiment: Binding affinity to c-KIT G-quadruplex 5'-FAM-G3CG3CGCGAG3AG4-TAMRA-3' (unknown origin) assessed as melting temperature at 2 uM by FRET assay; outline: as §1
[5] = organism: Homo sapiens; experiment: Ratio of Kd for c-KIT G-quadruplex 5'-biotin-d[T9G3CG3CGCGAG3AG4]-3' (unknown origin) to Kd for human telomeric 5'-biotin-d[T7(T2AG3)4]-3'
[6] = Binding affinity to hairpin 5'-biotin-d[T10ATAGCTATAT7ATAGCTATA]-3' (unknown origin) assessed as dissociation constant by surface plasmon resonance assay; set-up: species or system Homo sapiens
Outline: (§2)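 Biotinylated DNA was annealed in 20 mM Tris-HCl, 200 mM KCl, pH 7.4, and captured on a streptavidin chip at ~400 RU. Running buffer: 20 mM KH2PO4, 150 mM KCl, 0.005% P20, 0.5 mM EDTA, pH 7.4. Ligand at 10–1000 nM was injected for 120 s in random order, with blank flow-cell subtraction. KD came from a steady-state affinity fit of Req against concentration; "not detected" means no significant binding at 1 µM.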

[7] = organism: Homo sapiens; experiment: Binding affinity to human telomeric 5'-FAMd(G3[T2AG3]3)-TAMRA-3' assessed as melting temperature at 1 uM by FRET assay; outline: as §1
[8] = Binding affinity to human telomeric 5'-biotin-d[T7(T2AG3)4]-3' assessed as dissociation constant (KD) by surface plasmon resonance assay; outline: as §2
[9] = organism: Homo sapiens; experiment: Binding affinity to human telomeric 5'-FAMd(G3[T2AG3]3)-TAMRA-3' assessed as melting temperature at 0.5 uM by FRET assay; outline: as §1
[10] = organism: Homo sapiens; experiment: Binding affinity to hairpin 5'-FAM-TATAGCTATAT7ATAGCTATA-TAMRA-3' (unknown origin) assessed as melting temperature at 0.5 uM by FRET assay; outline: as §1
[11] = Binding affinity to c-KIT G-quadruplex 5'-biotin-d[T9G3CG3CGCGAG3AG4]-3' (unknown origin) assessed as dissociation constant by surface plasmon resonance assay; set-up: species or system Homo sapiens; outline: as §2
[12] = organism: Homo sapiens; experiment: Binding affinity to c-KIT G-quadruplex 5'-FAM-G3CG3CGCGAG3AG4-TAMRA-3' (unknown origin) assessed as melting temperature at 0.5 uM by FRET assay; outline: as §1
[13] = organism: Homo sapiens; experiment: Binding affinity to human telomeric 5'-FAMd(G3[T2AG3]3)-TAMRA-3' in Na+ solution assessed as melting temperature at 0.5 uM by FRET assay
Outline: (§3)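 Telomeric FRET probe in Na+ buffer: 100 mM NaCl, 10 mM LiCl, 10 mM cacodylate, pH 7.3. Probe was diluted to 400 nM and annealed at 85 °C for 10 min, then cooled to room temperature; ligand was added at the stated concentration. Emission at 516 nm (excitation 492 nm) was read in 0.5 °C steps from 25 to 100 °C, with a 30 s hold per step. ΔTm versus buffer control, triplicate.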

[14] = organism: Homo sapiens; experiment: Binding affinity to hairpin 5'-biotin-d[T10ATAGCTATAT7ATAGCTATA]-3' (unknown origin) assessed as melting temperature at 1 uM by surface plasmon resonance assay; outline: as §2
[15] = organism: Homo sapiens; experiment: Binding affinity to human telomeric 5'-FAMd(G3[T2AG3]3)-TAMRA-3' in Na+ solution assessed as melting temperature at 2 uM by FRET assay; outline: as §3
[16] = organism: Homo sapiens; experiment: Binding affinity to human telomeric 5'-FAMd(G3[T2AG3]3)-TAMRA-3' in Na+ solution assessed as melting temperature at 1 uM by FRET assay; outline: as §3
[17] = organism: Homo sapiens; experiment: Displacement of thiazole orange from c-KIT G-quadruplex 5'-G3CG3CGCGAG3AG4-3' (unknown origin) assessed as reduction of fluorescence by G4-FID assay
Outline: (§4)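 Done at 20 °C in 10 mM sodium cacodylate pH 7.3 with 100 mM KCl; 22AG was also run with 100 mM NaCl. 0.25 µM prefolded DNA carried thiazole orange: 0.50 µM for 22AG and c-KIT, 0.75 µM for ds26. Ligand was titrated from 0.2 to 10 equivalents, with 3 min equilibration per step. Displacement = 100 − (FA/FA0 × 100), from emission area 510–750 nm (excitation 501 nm). DC50 was taken as 50% displacement; otherwise the displacement at 2.5 µM ligand is given.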

[18] = organism: Homo sapiens; experiment: Displacement of thiazole orange from human telomeric 5'-AG3(T2AG3)3-3' (unknown origin) assessed as reduction of fluorescence at 2.5 uM by G4-FID assay; outline: as §4
[19] = organism: Homo sapiens; experiment: Binding affinity to c-KIT G-quadruplex 5'-G3CG3CGCGAG3AG4-3' (unknown origin) by circular dichroism spectroscopy
[20] = organism: Homo sapiens; experiment: Displacement of thiazole orange from human telomeric 5'-AG3(T2AG3)3-3' (unknown origin) in Na+ solution assessed as reduction of fluorescence by G4-FID assay; outline: as §4
[21] = organism: Homo sapiens; experiment: Displacement of thiazole orange from human telomeric 5'-AG3(T2AG3)3-3' (unknown origin) in K+ solution assessed as reduction of fluorescence by G4-FID assay; outline: as §4
[22] = organism: Homo sapiens; experiment: Displacement of thiazole orange from 5'-CA2TCG2ATCGA2T2CGATC2GAT2G-3' (unknown origin) assessed as reduction of fluorescence at 2.5 uM by G4-FID assay; outline: as §4
[23] = organism: Homo sapiens; experiment: Binding affinity to human telomeric 5'-AG3(T2AG3)3-3' by circular dichroism spectroscopy
Outline: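 DNA at 2 µM final in 10 mM Tris-HCl, 100 mM KCl, pH 7.4 was annealed at 95 °C for 10 min and slowly cooled. Ligand was then added at several final concentrations. Spectra were recorded from 220 to 320 nm in a 5 mm cell at 25 °C, averaged over five scans and buffer-corrected, to assess whether the G-quadruplex fold was retained.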

In the case of `NCCCCn1cc(-c2ccc3ccc4ccc(-c5cn(CCCCN)nn5)nc4c3n2)nn1`, the ΔTm [1] is reported as 1.3 °C, the ΔTm [2] is reported as 15.8 °C and the ΔTm [3] is reported as 13.6 °C. It also gave a ΔTm [4] of 15.2 °C, a Ratio [5] of 2 and a Kd [6] of 1060 nM. The ΔTm [7] was 12.9 °C, the Kd [8] was 115 nM and the ΔTm [9] was 10.1 °C. For the same compound, the ΔTm [10] was 1 °C, the Kd [11] was 50 nM and the ΔTm [12] was 11.1 °C.

`CC(C)/N=C(/NCCCn1cc(-c2ccc3ccc4ccc(-c5cn(CCCN/C(=N\C(C)C)NC(C)C)nn5)nc4c3n2)nn1)NC(C)C` showed a ΔTm [1] of 1.3 °C, a ΔTm [2] of 14.5 °C and a ΔTm [13] of 2.8 °C. For the same compound, the ΔTm [3] was 12 °C, the ΔTm [4] was 14.6 °C and the Ratio [5] was 13. For the same compound, the inhibition [14] was “inactive”, the ΔTm [7] was 9.5 °C and the Kd [8] was 440 nM. The ΔTm [9] was 3.2 °C, the ΔTm [10] was 0.7 °C and the ΔTm [15] was 8.8 °C. It also gave a Kd [11] of 33 nM, a ΔTm [16] of 4.3 °C and a ΔTm [12] of 8.3 °C.

For `N=C(N)NCCn1cc(-c2ccc3ccc4ccc(-c5cn(CCNC(=N)N)nn5)nc4c3n2)nn1`, the ΔTm [1] was 2.5 °C, the ΔTm [2] was 18.9 °C and the ΔTm [3] was 13.9 °C. For the same compound, the ΔTm [4] was 16.4 °C, the Ratio [5] was 2 and the Kd [6] was 1120 nM. The ΔTm [7] was 15 °C, the Kd [8] was 75 nM and the ΔTm [9] was 11 °C. For the same compound, the ΔTm [10] was 1.2 °C, the Kd [11] was 50 nM and the ΔTm [12] was 11 °C.

Work on `NCCn1cc(-c2ccc3ccc4ccc(-c5cn(CCN)nn5)nc4c3n2)nn1` yielded a ΔTm [1] of 0.6 °C, a ΔTm [2] of 6.8 °C and a ΔTm [3] of 4.9 °C. The ΔTm [4] was 6.2 °C, the Ratio [5] was 2 and the Kd [6] was 1180 nM. The ΔTm [7] was 5.5 °C, the Kd [8] was 139 nM and the ΔTm [9] was 4.4 °C. It also gave a ΔTm [10] of 0.4 °C, a Kd [11] of 47 nM and a ΔTm [12] of 3.7 °C.

`N=C(N)NCCCn1cc(-c2ccc3ccc4ccc(-c5cn(CCCNC(=N)N)nn5)nc4c3n2)nn1` showed a ΔTm [1] of 2.8 °C, a ΔTm [2] of 22 °C and a ΔTm [13] of 6.6 °C. The Q50 [17] was 0.25 µM, the ΔTm [3] was 16.1 °C and the inhibition [18] was 47%. For the same compound, the ΔTm [4] was 18.4 °C, the Ratio [5] was 2 and the Activity [19] was “Active”. It also gave a Kd [6] of 1060 nM, a Q50 [20] of over 2.5 µM and a ΔTm [7] of 18 °C. For the same compound, the Kd [8] was 57 nM, the ΔTm [9] was 12.2 °C and the ΔTm [10] was 1.6 °C. The ΔTm [15] was 16.4 °C, the Q50 [21] was 0.94 µM and the Kd [11] was 28 nM. The ΔTm [16] was 11.4 °C, the inhibition [22] was 21% and the Activity [23] was “Active”. It also gave a ΔTm [12] of 11.4 °C.

With `NCCCn1cc(-c2ccc3ccc4ccc(-c5cn(CCCN)nn5)nc4c3n2)nn1` the ΔTm [1] was 1.2 °C, the ΔTm [2] was 16.1 °C and the ΔTm [13] was 5.1 °C. For the same compound, the ΔTm [3] was 11.8 °C, the ΔTm [4] was 13.9 °C and the Ratio [5] was 2. It also gave a Kd [6] of 914 nM, a ΔTm [7] of 13.3 °C and a Kd [8] of 75 nM. It also gave a ΔTm [9] of 10.3 °C, a ΔTm [10] of 1.1 °C and a ΔTm [15] of 11.9 °C. The Kd [11] was 45 nM, the ΔTm [16] was 8.4 °C and the ΔTm [12] was 9.8 °C.

Work on `CC(C)/N=C(/NCCCCn1cc(-c2ccc3ccc4ccc(-c5cn(CCCCN/C(=N\C(C)C)NC(C)C)nn5)nc4c3n2)nn1)NC(C)C` yielded a ΔTm [1] of 1.3 °C, a ΔTm [2] of 18.1 °C and a ΔTm [3] of 13.9 °C. For the same compound, the ΔTm [4] was 15.9 °C, the Ratio [5] was 2 and the inhibition [14] was “inactive”. The ΔTm [7] was 15.1 °C, the Kd [8] was 176 nM and the ΔTm [9] was 5.1 °C. The ΔTm [10] was 0.8 °C, the Kd [11] was 35 nM and the ΔTm [12] was 10.3 °C.

For `CC(C)/N=C(/NCCn1cc(-c2ccc3ccc4ccc(-c5cn(CCN/C(=N\C(C)C)NC(C)C)nn5)nc4c3n2)nn1)NC(C)C`, the ΔTm [1] was 1.1 °C, the ΔTm [2] was 13.6 °C and the ΔTm [3] was 10.4 °C. For the same compound, the ΔTm [4] was 12.5 °C, the Ratio [5] was 13 and the inhibition [14] was “inactive”. It also gave a ΔTm [7] of 9.7 °C, a Kd [8] of 567 nM and a ΔTm [9] of 4.2 °C. It also gave a ΔTm [10] of 0.7 °C, a Kd [11] of 40 nM and a ΔTm [12] of 7.4 °C.

Work on `C[n+]1ccc(-c2c3nc(c(-c4cc[n+](C)cc4)c4ccc([nH]4)c(-c4cc[n+](C)cc4)c4ccc([nH]4)c(-c4cc[n+](C)cc4)c4nc2C=C4)C=C3)cc1` yielded a ΔTm [1] of 14.8 °C, a ΔTm [2] of over 35 °C and a ΔTm [3] of over 25 °C. It also gave a ΔTm [7] of 23.1 °C, a ΔTm [9] of 19.7 °C and a ΔTm [10] of 9.3 °C. For the same compound, the ΔTm [12] was over 25 °C.

In the case of `N=C(N)NCCCCn1cc(-c2ccc3ccc4ccc(-c5cn(CCCCNC(=N)N)nn5)nc4c3n2)nn1`, the ΔTm [1] is reported as 3.7 °C, the ΔTm [2] is reported as 21.8 °C and the ΔTm [3] is reported as 16.8 °C. For the same compound, the ΔTm [4] was 18.5 °C, the Ratio [5] was 2 and the Kd [6] was 1020 nM. The ΔTm [7] was 17.3 °C, the Kd [8] was 61 nM and the ΔTm [9] was 12.2 °C. The ΔTm [10] was 1.7 °C, the Kd [11] was 29 nM and the ΔTm [12] was 13.8 °C.
